According to ChEMBL document CHEMBL3232893, “Design of antiviral stapled peptides containing a biphenyl cross-linker” (Bioorg Med Chem Lett, 2014):
Bridge positions count the residues as written; N and C are the ends. Square brackets hold non-standard residues; d marks the D form. Peptide text beside a SMILES is read from it. R8 = C=CCCCCCC[C@@](C)(N)C(=O)O; S5 = C=CCCC[C@](C)(N)C(=O)O

Columns and labels:
[1] = system: Human immunodeficiency virus 1; assay: Antiviral activity against HIV-1 3B infected in human MT-2 cells assessed as reduction in p24 antigen level incubated for overnight measured on fourth day post infection by multi-cycle infection assay based sandwich ELISA; format: functional, organism-based; conditions: Human immunodeficiency virus 1, 3B, MT2
In short: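 Multi-cycle infection in MT-2 cells; read-out is reduction of p24 levels. IC50 derived from dose-response.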

[2] = system: Human immunodeficiency virus 1; assay: Antiviral activity against HIV-1 NL4-3-HXB2 pseudovirus co-transfected with luciferase gene infected in human TZM-bl cells assessed as reduction of luciferase production after 3 days by single-cycle neutralization assay; format: functional, organism-based; conditions: Human immunodeficiency virus 1, NL4-3-HXB2, TZM-bl, 72 h
In short: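 Single-cycle neutralization in TZM-bl cells; read-out is reduction of luciferase production. IC50 derived from dose-response.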

[3] = Cytotoxicity against human MT2 cells after 4 days by XTT assay; format: cell-based
[4] = Cytotoxicity against human TZM-bl cells after 3 days by XTT assay; format: cell-based
[5] = Drug uptake in human HEK293T cells assessed as increase in fluorescence at 5 uM after 2 hrs by confocal microscopy; format: ADME, cell-based; conditions: hek-293t
In short: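 HEK293T cells were incubated with 5 μM FITC-labeled peptide at 37°C for 2 h. Intracellular fluorescence was imaged by confocal microscopy, with DIC images alongside.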

[6] = Binding affinity to HIV-1 capsid protein C-terminal domain M184A/W185A mutant at 15 uM by isothermal titration calorimetric analysis; parameters: species or system Human immunodeficiency virus 1
In short: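 ITC: 350 μM CTD M184A/W185A mutant titrated in 10 μL aliquots into 15 μM peptide in the cell. The integrated binding isotherm was fitted to a single-site binding equation to give Kd.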

[7] = Binding affinity to HIV-1 C-terminal domain of capsid protein p24; parameters: species or system Human immunodeficiency virus 1

Question: Which results are given for `CC[C@H](C)[C@H](NC(C)=O)C(=O)N[C@@H](CO)C(=O)N[C@@H](Cc1ccccc1)C(=O)N[C@@H]1CSCc2ccc(cc2)-c2ccc(cc2)CSC[C@@H](C(=O)N[C@@H](CCC(=O)O)C(=O)N[C@@H](CO)C(=O)NCC(=O)N[C@@H](CO)C(N)=O)NC(=O)[C@H](Cc2ccc(O)cc2)NC(=O)[C@H](Cc2ccc(O)cc2)NC(=O)[C@H](CC(=O)O)NC(=O)[C@H](C)NC(=O)[C@H](CC(C)C)NC(=O)[C@H](CCC(=O)O)NC1=O`?
Answer: IC50 [1]: 4.1 µM; IC50 [2]: 1.4 µM; CC50 at 96 h [3]: 26 µM; CC50 at 72 h [4]: > 52 µM

Question: Which IC50 [1] does the source give for `CC[C@H](C)[C@H](NC(C)=O)C(=O)N[C@@H](CO)C(=O)N[C@@H](Cc1ccccc1)C(=O)N[C@@H]1CSCc2ccc(cc2)-c2ccc(cc2)CSC[C@@H](C(=O)N[C@@H](CCC(=O)O)C(=O)N[C@@H](CO)C(=O)NCC(=O)N[C@@H](CO)C(N)=O)NC(=O)[C@H](C)NC(=O)[C@H](Cc2ccc(O)cc2)NC(=O)[C@H](CC(=O)O)NC(=O)[C@H](CC(C)C)NC(=O)[C@H](CC(C)C)NC(=O)[C@H](CCC(=O)O)NC1=O` here?
Answer: 14 µM

Question: What about the IC50 [2] of the same compound?
Answer: 17.3 µM

Question: And the CC50 at 96 h [3]?
Answer: > 107 µM

Question: What about the CC50 at 72 h [4] of the same compound?
Answer: > 107 µM

Question: Which Drug uptake [5] does the source give for `CC[C@H](C)[C@H](NC(=S)Nc1ccc(-c2c3ccc(=O)cc-3oc3cc(O)ccc23)c(C(=O)O)c1)C(=O)N[C@@H](CO)C(=O)N[C@@H](Cc1ccccc1)C(=O)N[C@@H]1CSCc2ccc(cc2)-c2ccc(cc2)CSC[C@@H](C(=O)N[C@@H](CCC(=O)O)C(=O)N[C@@H](CO)C(=O)NCC(=O)N[C@@H](CO)C(=O)O)NC(=O)[C@H](Cc2ccc(O)cc2)NC(=O)[C@H](Cc2ccc(O)cc2)NC(=O)[C@H](CC(=O)O)NC(=O)[C@H](CC(C)C)NC(=O)[C@H](CC(C)C)NC(=O)[C@H](CCC(=O)O)NC1=O` here?
Answer: Active

Question: What does the source list for `CC[C@H](C)[C@H](N)C(=O)N[C@@H](CO)C(=O)N[C@@H](Cc1ccccc1)C(=O)N[C@]1(C)CCCCCC/C=C\CCC[C@@](C)(C(=O)N[C@@H](CCC(=O)O)C(=O)N[C@@H](CO)C(=O)NCC(=O)N[C@@H](CO)C(=O)O)NC(=O)[C@H](Cc2ccc(O)cc2)NC(=O)[C@H](Cc2ccc(O)cc2)NC(=O)[C@H](CC(=O)O)NC(=O)[C@H](CC(C)C)NC(=O)[C@H](CC(C)C)NC(=O)[C@H](CCC(=O)O)NC1=O` (H-ISF[R8]ELLDYY[S5]ESGS-OH; staple (Z) 4-11)?
Answer: IC50 [1]: 1.5 µM; IC50 [2]: 2 µM; CC50 at 96 h [3]: > 189 µM; CC50 at 72 h [4]: > 189 µM

Question: What does the source list for `CC[C@H](C)[C@H](N)C(=O)N[C@H](C(=O)N[C@@H](Cc1ccccc1)C(=O)N[C@@H](CCC(=O)O)C(=O)N[C@@H](CC(=O)O)C(=O)N[C@@H](CC(C)C)C(=O)N[C@@H](CC(C)C)C(=O)N[C@@H](CC(=O)O)C(=O)N[C@@H](Cc1ccc(O)cc1)C(=O)N[C@@H](Cc1ccc(O)cc1)C(=O)NCC(=O)N1CCC[C@H]1C(=O)O)[C@@H](C)O` (H-ITFEDLLDYYGP-OH)?
Answer: IC50 [1]: > 135 µM; IC50 [2]: > 135 µM; CC50 at 96 h [3]: > 135 µM; CC50 at 72 h [4]: > 135 µM; Kd [6]: 8.3 µM; Kd [7]: 15 µM
